# Data: ChEMBL document CHEMBL4689842, “EUbOPEN Chemogenomics Library wave 1” (2021)
# Assays:
# Type in all cases: toxicity, cell-based
# HEK-293T [1] = test: Multiplex assay against HEK293T; details: human;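 as to Population Tubulin-Different-Phenotype (%): share of the cells with healthy nuclei that show this phenotype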
# In short: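 Cells were classed with CellPathfinder machine-learning gating, first as Hoechst high-intensity objects or normal cells, then (normal cells) as healthy, pyknosed or fragmented nuclei, and finally (pyknosed cells) as mitotic or apoptotic. Staining of live cells at seeding used Hoechst33342, BioTracker Green Microtubule Cytoskeleton Dye, MitoTracker Red and Annexin V Alexa Fluor 680, with imaging on a CQ1 microscope at 37°C and 5% CO2 after compound addition. Tubulin, mitochondrial-mass and membrane-permeability phenotypes are per cents of healthy-nucleus cells.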
# Fibroblast = test: Incucyte cell viability with human fibroblast; details: 10 µM, compound concentration 10 uM; also: filed as whole numbers so only -1 and 0 and 1 occur
# HEK-293T [2] = test: Incucyte cell viability with HEK293T; details: human, 10 µM, compound concentration 10 uM; also: filed as whole numbers so only -1 and 0 and 1 occur
# [3] = 12 h, 1 µM, compound concentration 1 uM, replicate 1
# [4] = 12 h, 1 µM, compound concentration 1 uM, replicate 2
# [5] = 12 h, 10 µM, compound concentration 10 uM, replicate 1
# [6] = 12 h, 10 µM, compound concentration 10 uM, replicate 2
# [7] = 24 h, 1 µM, compound concentration 1 uM, replicate 1
# [8] = 24 h, 1 µM, compound concentration 1 uM, replicate 2
# [9] = 24 h, 10 µM, compound concentration 10 uM, replicate 1
# [10] = 24 h, 10 µM, compound concentration 10 uM, replicate 2
# [11] = 6 h, replicate number 1, timepoint 6 hours
# [12] = 12 h, replicate number 1, timepoint 12 hours
# [13] = 18 h, replicate number 1, timepoint 18 hours
# [14] = 24 h, replicate number 1, timepoint 24 hours
smiles,measurement,setting,value
Cc1c(Nc2ccc(S(=O)(=O)N3CCN(C)CC3)cc2F)nc2ccc(Nc3cnn(C4CC4)c3)cn2c1=O,Population Apoptotic (%),HEK-293T [1]; [3],17%
same,Population Fragmented Nuclei (%),HEK-293T [1]; [3],13%
same,Population Healthy Nuclei (%),HEK-293T [1]; [3],52%
same,Population Hoechst High Intensity Objects (%),HEK-293T [1]; [3],16%
same,Population Membrane Permeable-Phenotype (%),HEK-293T [1]; [3],15%
same,Population Mitochondria Different-Phenotype (%),HEK-293T [1]; [3],11%
same,Population Mitotic Cells (%),HEK-293T [1]; [3],82%
same,Population Normal (%),HEK-293T [1]; [3],83%
same,Population Pyknosed Nuclei (%),HEK-293T [1]; [3],33%
same,Population Tubulin-Different-Phenotype (%),HEK-293T [1]; [3],47%
same,Total Cell Count,HEK-293T [1]; [3],566
same,Population Apoptotic (%),HEK-293T [1]; [4],11%
same,Population Fragmented Nuclei (%),HEK-293T [1]; [4],3%
same,Population Healthy Nuclei (%),HEK-293T [1]; [4],83%
same,Population Hoechst High Intensity Objects (%),HEK-293T [1]; [4],3%
same,Population Membrane Permeable-Phenotype (%),HEK-293T [1]; [4],14%
same,Population Mitochondria Different-Phenotype (%),HEK-293T [1]; [4],29%
same,Population Mitotic Cells (%),HEK-293T [1]; [4],88%
same,Population Normal (%),HEK-293T [1]; [4],96%
same,Population Pyknosed Nuclei (%),HEK-293T [1]; [4],12%
same,Population Tubulin-Different-Phenotype (%),HEK-293T [1]; [4],73%
same,Total Cell Count,HEK-293T [1]; [4],888
same,Population Apoptotic (%),HEK-293T [1]; [5],17%
same,Population Fragmented Nuclei (%),HEK-293T [1]; [5],11%
same,Population Healthy Nuclei (%),HEK-293T [1]; [5],73%
same,Population Hoechst High Intensity Objects (%),HEK-293T [1]; [5],8%
same,Population Membrane Permeable-Phenotype (%),HEK-293T [1]; [5],4%
same,Population Mitochondria Different-Phenotype (%),HEK-293T [1]; [5],4%
same,Population Mitotic Cells (%),HEK-293T [1]; [5],82%
same,Population Normal (%),HEK-293T [1]; [5],91%
same,Population Pyknosed Nuclei (%),HEK-293T [1]; [5],15%
same,Population Tubulin-Different-Phenotype (%),HEK-293T [1]; [5],4%
same,Total Cell Count,HEK-293T [1]; [5],791
same,Population Apoptotic (%),HEK-293T [1]; [6],4%
same,Population Fragmented Nuclei (%),HEK-293T [1]; [6],6%
same,Population Healthy Nuclei (%),HEK-293T [1]; [6],89%
same,Population Hoechst High Intensity Objects (%),HEK-293T [1]; [6],2%
same,Population Membrane Permeable-Phenotype (%),HEK-293T [1]; [6],2%
same,Population Mitochondria Different-Phenotype (%),HEK-293T [1]; [6],10%
same,Population Mitotic Cells (%),HEK-293T [1]; [6],95%
same,Population Normal (%),HEK-293T [1]; [6],97%
same,Population Pyknosed Nuclei (%),HEK-293T [1]; [6],4%
same,Population Tubulin-Different-Phenotype (%),HEK-293T [1]; [6],7%
same,Total Cell Count,HEK-293T [1]; [6],1683
same,Population Apoptotic (%),HEK-293T [1]; [7],27%
same,Population Fragmented Nuclei (%),HEK-293T [1]; [7],16%
same,Population Healthy Nuclei (%),HEK-293T [1]; [7],60%
same,Population Hoechst High Intensity Objects (%),HEK-293T [1]; [7],11%
same,Population Membrane Permeable-Phenotype (%),HEK-293T [1]; [7],21%
same,Population Mitochondria Different-Phenotype (%),HEK-293T [1]; [7],9%
same,Population Mitotic Cells (%),HEK-293T [1]; [7],72%
same,Population Normal (%),HEK-293T [1]; [7],88%
same,Population Pyknosed Nuclei (%),HEK-293T [1]; [7],23%
same,Population Tubulin-Different-Phenotype (%),HEK-293T [1]; [7],65%
same,Total Cell Count,HEK-293T [1]; [7],536
same,Population Apoptotic (%),HEK-293T [1]; [8],12%
same,Population Fragmented Nuclei (%),HEK-293T [1]; [8],6%
same,Population Healthy Nuclei (%),HEK-293T [1]; [8],85%
same,Population Hoechst High Intensity Objects (%),HEK-293T [1]; [8],5%
same,Population Mitochondria Different-Phenotype (%),HEK-293T [1]; [8],16%
same,Population Mitotic Cells (%),HEK-293T [1]; [8],87%
same,Population Normal (%),HEK-293T [1]; [8],94%
same,Population Pyknosed Nuclei (%),HEK-293T [1]; [8],7%
same,Population Tubulin-Different-Phenotype (%),HEK-293T [1]; [8],83%
same,Total Cell Count,HEK-293T [1]; [8],1100
same,Population Apoptotic (%),HEK-293T [1]; [9],16%
same,Population Fragmented Nuclei (%),HEK-293T [1]; [9],8%
same,Population Healthy Nuclei (%),HEK-293T [1]; [9],85%
same,Population Hoechst High Intensity Objects (%),HEK-293T [1]; [9],4%
same,Population Membrane Permeable-Phenotype (%),HEK-293T [1]; [9],9%
same,Population Mitochondria Different-Phenotype (%),HEK-293T [1]; [9],3%
same,Population Mitotic Cells (%),HEK-293T [1]; [9],83%
same,Population Normal (%),HEK-293T [1]; [9],95%
same,Population Pyknosed Nuclei (%),HEK-293T [1]; [9],6%
same,Population Tubulin-Different-Phenotype (%),HEK-293T [1]; [9],8%
same,Total Cell Count,HEK-293T [1]; [9],922
same,Population Apoptotic (%),HEK-293T [1]; [10],0%
same,Population Fragmented Nuclei (%),HEK-293T [1]; [10],18%
same,Population Healthy Nuclei (%),HEK-293T [1]; [10],79%
same,Population Hoechst High Intensity Objects (%),HEK-293T [1]; [10],3%
same,Population Membrane Permeable-Phenotype (%),HEK-293T [1]; [10],7%
same,Population Mitochondria Different-Phenotype (%),HEK-293T [1]; [10],2%
same,Population Mitotic Cells (%),HEK-293T [1]; [10],100%
same,Population Normal (%),HEK-293T [1]; [10],96%
same,Population Pyknosed Nuclei (%),HEK-293T [1]; [10],2%
same,Population Tubulin-Different-Phenotype (%),HEK-293T [1]; [10],10%
same,Total Cell Count,HEK-293T [1]; [10],2721
same,Growth Rate,"Fibroblast; 0 h, replicate number 2, timepoint 0 hours",0
same,Growth Rate,Fibroblast; [11],0
same,Growth Rate,Fibroblast; [12],0
same,Growth Rate,Fibroblast; [13],0
same,Growth Rate,Fibroblast; [14],0
same,Growth Rate,"Fibroblast; 24 h, replicate number 2, timepoint 24 hours",1
same,Growth Rate,"HEK-293T [2]; 0 h, replicate number 1, timepoint 0 hours",1
same,Growth Rate,HEK-293T [2]; [11],0
same,Growth Rate,HEK-293T [2]; [12],0
same,Growth Rate,HEK-293T [2]; [13],0
same,Growth Rate,HEK-293T [2]; [14],0
